ChEMBL document CHEMBL4196174, “Discovery of Indole Derivatives as Novel and Potent Dengue Virus Inhibitors” (J Med Chem, 2018)
≈ marks a conversion by molar mass, not a printed value.

Assays:
dengue virus type 2 = assay: Antiviral activity against Dengue virus 2 Rega infected in African green monkey Vero cells assessed as reduction in viral yield after 4 days by qRT-PCR analysis; type: functional, organism-based
How it was run: (§1)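 Virus yield reduction in Vero cells (seeded 5×10^4/well). Next day infected with DENV (MOI 0.01) in assay medium (MEM, 2% FBS, 0.075% bicarbonate, 2 mM L-glutamine). After 1 h, input virus was removed and cells rinsed 3 times. Medium with 3- or 5-fold compound serial dilutions was then added. Incubation was 4 days (DENV-2, DENV-4) or 7 days (DENV-1, DENV-3). Supernatant viral RNA was measured by RT-qPCR, and EC50 obtained by logarithmic interpolation.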

[1] = (§2) Cytotoxicity against African green monkey Vero cells assessed as cell growth inhibition after 4 days by MTS/PMS method; type: cell-based; details: chlorocebus sabaeus, Vero cells
How it was run: (§3)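 Cytotoxicity run as in the yield assay, but without virus. Vero cells (5×10^4/well) were exposed to 3- or 5-fold serial dilutions in MEM with 2% FBS. Viability was read by the MTS/PMS colorimetric method. CC50 was derived by logarithmic interpolation.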

Salmonella typhimurium [2] = assay: Mutagenicity in Salmonella typhimurium in presence of human liver S9 fraction by Ames test; type: toxicity, organism-based; details: salmonella enterica subsp. enterica serovar typhimurium
Salmonella typhimurium [3] = assay: Mutagenicity in Salmonella typhimurium in absence of human liver S9 fraction by Ames test; type: toxicity, organism-based; details: salmonella enterica subsp. enterica serovar typhimurium
dengue virus type 1 = assay: Antiviral activity against Dengue virus 1 Djibouti D1/H/IMTSSA/98/606 infected in African green monkey Vero cells assessed as reduction in viral yield after 7 days by qRT-PCR analysis; type: functional, organism-based; details: Djibouti D1/H/IMTSSA/98/606, Vero, 168 h; how it was run: as §1
dengue virus type 4 = assay: Antiviral activity against Dengue virus 4 DAKHD34460 infected in African green monkey Vero cells assessed as reduction in viral yield after 4 days by qRT-PCR analysis; type: functional, organism-based; details: 96 h; how it was run: as §1
dengue virus type 3 = assay: Antiviral activity against Dengue virus 3 H87 infected in African green monkey Vero cells assessed as reduction in viral yield after 7 days by qRT-PCR analysis; type: functional, organism-based; details: 168 h; how it was run: as §1
[4] = Drug metabolism in rat liver microsomes after 15 mins; type: ADME, microsome; details: for metabolised at 0.25 h: liver microsomes, read-out: Drug metabolism
How it was run: (§4)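 Percentage of compound metabolized after 15 min incubation with human or rat liver microsomes.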

[5] = Solubility of the compound in DMSO solution at pH 7.4; type: physicochemical
How it was run: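 Solubility measured at pH 7.4, starting from a DMSO solution.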

[6] = Drug metabolism in human liver microsomes after 15 mins; type: ADME, microsome; details: for metabolised at 0.25 h: liver microsomes, read-out: Drug metabolism; how it was run: as §4
Vero = assay: as §2; type: cell-based; details: chlorocebus sabaeus, vero, 96 h; how it was run: as §3

Row | SMILES | EC50 (dengue virus type 2; Dengue virus, Rega, Vero, 96 h) | CC50 at 96 h [1] | also measured
1 | CCOc1cc(NC(C(=O)c2c[nH]c3ccccc23)c2ccccc2)cc(OC)c1 (configuration not stated) | 0.018 µM | 13 µM | 
2 | COc1cccc(NC(C(=O)c2c[nH]c3ccccc23)c2cc3ccccn3n2)c1 (configuration not stated) | 0.028 µM | 26 µM | 
3 | O=C(c1c[nH]c2ccccc12)C(NC1CCCC1)c1ccccc1 (configuration not stated) | 15 µM | 86 µM | 
4 | COc1cc(NC(C(=O)c2c[nH]c3ccc(CO)cc23)c2ccccc2)cc(OC)c1 (configuration not stated) | 0.106 µM | 65 µM | 
5 | COc1cccc(NC(C(=O)c2c[nH]c3cc(Cl)ccc23)c2ccccc2)c1 (configuration not stated) | 0.013 µM | 13 µM | 
6 | O=C(c1c[nH]c2ccccc12)C(Nc1cc(F)cc(F)c1)c1ccccc1 (configuration not stated) | 1.7 µM | 23 µM | 
7 | COc1cccc(NC(C(=O)c2c[nH]c3cc(OC)ccc23)c2ccccc2)c1 (configuration not stated) | 0.043 µM | 13 µM | 
8 | COc1cc(NC(C(=O)c2c[nH]c3ccccc23)c2ccccc2)cc(OCCN(C)C)c1 (configuration not stated) | 1.7 µM | 13 µM | 
9 | COc1cccc(NC(C(=O)c2c[nH]c3ccccc23)c2ccccc2)c1 (configuration not stated) | 0.073 µM | 18 µM | Activity (Salmonella typhimurium [2]): Non-Toxic; Activity (Salmonella typhimurium [3]): Non-Toxic
10 | COc1cc(NC(C(=O)c2c[nH]c3ccc(CCO)cc23)c2ccccc2)cc(OC)c1 (configuration not stated) | 0.181 µM | 56 µM | 
11 | COc1cc(NC(C(=O)c2c[nH]c3cccc(CCCO)c23)c2ccccc2)cc(OC)c1 (configuration not stated) | 1.4 µM | 55 µM | 
12 | N#Cc1cccc(NC(C(=O)c2c[nH]c3ccccc23)c2ccccc2)c1 (configuration not stated) | 2.1 µM | 14 µM | 
13 | COc1cc(NC(C(=O)c2c[nH]c3ccccc23)c2ccccc2)cc(OCCCO)c1 (configuration not stated) | 0.085 µM | 50 µM | metabolised at 0.25 h [4]: 67%; solubility ([5]; read-out: solubility): 30 µM (≈ 12.9 µg/mL); metabolised at 0.25 h [6]: 8%
14 | COc1cccc(NC(C(=O)c2c[nH]c3ccccc23)c2cccnc2)c1 (configuration not stated) | 0.138 µM | 71 µM | 
15 | COc1cccc(NC(C(=O)c2c[nH]c3ccc(F)cc23)c2ccccc2)c1 (configuration not stated) | 0.034 µM | 13 µM | 
16 | COc1cccc(NC(C(=O)c2c[nH]c3cccc(F)c23)c2ccccc2)c1 (configuration not stated) | 0.122 µM | 21 µM | 

Row | SMILES | EC50 (dengue virus type 2; Dengue virus, Rega, Vero, 96 h) | CC50 at 96 h [1] | also measured
17 | O=C(c1c[nH]c2ccccc12)C(Nc1cccc(F)c1)c1ccccc1 (configuration not stated) | 2.4 µM | 12 µM | 
18 | CS(=O)(=O)c1cccc(NC(C(=O)c2c[nH]c3ccccc23)c2ccccc2)c1 (configuration not stated) | 6.5 µM | 65 µM | 
19 | COc1cccc(NC(C(=O)c2c[nH]c3ccccc23)c2cnccn2)c1 (configuration not stated) | 0.837 µM | 65 µM | 
20 | COc1cccc(NC(C(=O)c2c[nH]c3ccccc23)c2ccc(C)nc2)c1 (configuration not stated) | 0.073 µM | 73 µM | 
21 | COc1cncc(NC(C(=O)c2c[nH]c3ccccc23)c2ccccc2)n1 (configuration not stated) | 0.484 µM | 68 µM | 
22 | COc1cc(NC(C(=O)c2c[nH]c3ccccc23)c2ccc(F)cc2)cc(OCCO)c1 (configuration not stated) | 0.013 µM | 46 µM | metabolised at 0.25 h [4]: 23%; solubility ([5]; read-out: solubility): 27 µM (≈ 11.7 µg/mL); metabolised at 0.25 h [6]: 7%
23 | COc1cccc(NC(C(=O)c2c[nH]c3ccccc23)c2cc(C)on2)c1 (configuration not stated) | 0.59 µM | 50 µM | 
24 | COc1cccc(NC(C(=O)c2c[nH]c3c(F)cccc23)c2ccccc2)c1 (configuration not stated) | 0.057 µM | 14 µM | 
25 | COc1cccc(NC(C(=O)c2c[nH]c3ccccc23)c2ccco2)c1 (configuration not stated) | 0.297 µM | 16 µM | 
26 | O=C(c1c[nH]c2ccccc12)C(Nc1cccc(OC(F)(F)F)c1)c1ccccc1 (configuration not stated) | 0.926 µM | 5 µM | 
27 | COc1cccc(NC(C(=O)c2c[nH]c3ccccc23)c2ccccc2)c1OC (configuration not stated) | 4.2 µM | > 129 µM | 
28 | COc1cccc(NC(C(=O)c2c[nH]c3ccccc23)c2ccc(F)cc2)c1 (configuration not stated) | 0.025 µM | 14 µM | 
29 | COc1cccc(NC(C(=O)c2c[nH]c3ccccc23)c2ccc(S(C)(=O)=O)cc2)c1 (configuration not stated) | 1.6 µM | > 115 µM | 
30 | COc1cc(NC(C(=O)c2c[nH]c3c(CCS(C)(=O)=O)cccc23)c2ccccc2)cc(OC)c1 (configuration not stated) | 0.406 µM | > 102 µM | 
31 | COc1cc(NC(C(=O)c2c[nH]c3ccccc23)c2ccccc2)cc(OCCO)c1 (racemic) |  |  | EC50 (dengue virus type 2; vero): 0.059 µM; Drug metabolism ([4]; microsomes, 0.25 h): 37%; CC50 (Vero): 47 µM; solubility [5]: 60 µM (≈ 25 µg/mL); Drug metabolism ([6]; microsomes, 0.25 h): 13%
32 | COc1cc(NC(C(=O)c2c[nH]c3ccccc23)c2ccccc2)cc(OCCO)c1 (single isomer, unassigned; (-)) |  |  | EC50 (dengue virus type 2; vero): 0.456 µM; CC50 (Vero): 77 µM

Further lines, with some results ahead:

Row | EC50 (dengue virus type 2; Dengue virus, Rega, Vero, 96 h) | SMILES | CC50 at 96 h [1] | also measured
33 | 3.3 µM | COc1nc(NC(C(=O)c2c[nH]c3ccccc23)c2ccccc2)ns1 (configuration not stated) | 90 µM | 
34 | 0.134 µM | COc1cccc(NC(C(=O)c2c[nH]c3ccccc23)c2ccsc2)c1 (configuration not stated) | 15 µM | 
35 | 0.269 µM | COc1cccc(NC(C(=O)c2c[nH]c3ccccc23)c2cccc(C)c2)c1 (configuration not stated) | 20 µM | 
36 | 0.015 µM | COc1cc(NC(C(=O)c2c[nH]c3ccccc23)c2cccnc2)cc(OC)c1 (configuration not stated) | 69 µM | EC50 (dengue virus type 1): 0.173 µM; EC50 (dengue virus type 4): 2.5 µM; EC50 (dengue virus type 3): 0.31 µM
37 | 0.004 µM | COc1cc(NC(C(=O)c2c[nH]c3ccccc23)c2ccc(F)cc2)cc(OC)c1 (configuration not stated) | 13 µM | 
38 | 0.024 µM | COc1cccc(NC(C(=O)c2c[nH]c3cccc(Cl)c23)c2ccccc2)c1 (configuration not stated) | 18 µM | 
39 | 0.065 µM | COc1cc(CO)cc(NC(C(=O)c2c[nH]c3ccccc23)c2ccccc2)c1 (configuration not stated) | 71 µM | metabolised at 0.25 h [4]: 85%; solubility ([5]; read-out: solubility): 50 µM (≈ 19.3 µg/mL); metabolised at 0.25 h [6]: 18%
40 | 6.3 µM | COc1ccnc(NC(C(=O)c2c[nH]c3ccccc23)c2ccccc2)c1 (configuration not stated) | 95 µM | 
41 | 1.2 µM | COc1cccc(NC(C(=O)c2c[nH]c3ccccc23)c2ccc3nccnc3c2)c1 (configuration not stated) | 19 µM | 
42 | 6.1 µM | O=C(c1c[nH]c2ccccc12)C(Nc1ccc2[nH]c(=O)oc2c1)c1ccccc1 (configuration not stated) | 15 µM | 
43 | 0.041 µM | COc1cccc(NC(C(=O)c2c[nH]c3ccccc23)c2ccc(C#N)cc2)c1 (configuration not stated) | 14 µM | 
44 | 0.288 µM | COc1cc(NC(C(=O)c2c[nH]c3cccc(CO)c23)c2ccccc2)cc(OC)c1 (configuration not stated) | 71 µM | 
45 | 0.051 µM | COc1cccc(NC(C(=O)c2c[nH]c3c(C)cccc23)c2ccccc2)c1 (configuration not stated) | > 135 µM | 
46 | 0.138 µM | COc1cccc(NC(C(=O)c2c[nH]c3ccccc23)c2ccncc2)c1 (configuration not stated) | 16 µM | 
47 | 0.02 µM | COc1cc(F)cc(NC(C(=O)c2c[nH]c3ccccc23)c2ccccc2)c1 (configuration not stated) | 22 µM | 
48 | 0.096 µM | COc1cccc(NC(C(=O)c2c[nH]c3ccccc23)c2ccccc2C)c1 (configuration not stated) | 14 µM | 
49 | 2.5 µM | COc1ccc(OC)c(NC(C(=O)c2c[nH]c3ccccc23)c2ccccc2)c1 (configuration not stated) | 15 µM | 
50 | 0.022 µM | COc1cccc(NC(C(=O)c2c[nH]c3ccccc23)c2ccc(C)cc2)c1 (configuration not stated) | 20 µM | 
51 | 0.007 µM | COc1cc(NC(C(=O)c2c[nH]c3ccc(F)cc23)c2ccccc2)cc(OC)c1 (configuration not stated) | 13 µM | EC50 (dengue virus type 1): 0.247 µM; Activity (Salmonella typhimurium [2]): Non-Toxic; EC50 (dengue virus type 4): 4.8 µM; Activity (Salmonella typhimurium [3]): Non-Toxic; EC50 (dengue virus type 3): 0.68 µM
52 | 0.045 µM | COc1cccc(NC(C(=O)c2c[nH]c3cc(F)ccc23)c2ccccc2)c1 (configuration not stated) | 15 µM | 
53 | 0.391 µM | COc1cccc(NC(C(=O)c2c[nH]c3ccccc23)c2cncnc2)c1 (configuration not stated) | 100 µM | 
54 | 0.288 µM | COc1cccc(NC(C(=O)c2c[nH]c3ccccc23)c2ccccc2)n1 (configuration not stated) | 16 µM | 
55 | 5 µM | O=C(c1c[nH]c2ccccc12)C(Nc1cccnc1)c1ccccc1 (configuration not stated) | 54 µM | 
